Only some compounds are listed: those with a hit (about 3.8% of all), similar ones and a draw of the others.
MC4R antagonist: MC4R antagonists of cAMP signaling, primary screen, cell-based, TR-FRET, antagonist arm of biased-ligand search; hit rate 0.48% among 360,000; Melanocortin receptor 4 (Homo sapiens), P32245; AID 540295, 2011; MC4R-expressing cells, MTII-stimulated cAMP, LANCE TR-FRET; inhibition, % at 6.5 µM;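 active means inhibition above its plate's cutoff, the mean of tested wells on that plate plus 3 SD, cut at about 29% in these data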
Target sequence (P32245 whole entry, looked up): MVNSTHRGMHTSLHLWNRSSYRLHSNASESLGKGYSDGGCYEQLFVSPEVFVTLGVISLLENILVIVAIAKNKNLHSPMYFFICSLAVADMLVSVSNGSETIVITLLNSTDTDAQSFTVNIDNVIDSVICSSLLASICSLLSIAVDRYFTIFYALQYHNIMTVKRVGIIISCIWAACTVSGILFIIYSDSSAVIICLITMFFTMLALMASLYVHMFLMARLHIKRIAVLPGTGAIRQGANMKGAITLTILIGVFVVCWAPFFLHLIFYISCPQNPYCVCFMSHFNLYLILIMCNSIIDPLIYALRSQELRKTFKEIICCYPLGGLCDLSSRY
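system = U2OS cells with stable human MC4R expression | also added = Melanotan II challenge after compound preincubation | dosing = one concentration, 6.5 µM nominal | incubation = compound 30 min, challenge 1 h, detection 1 h | measured by = TR-FRET with Eu-cAMP and labeled anti-cAMP, 671 nm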
CSC inhib: cancer stem cell viability inhibitors, primary screen, luminescence | cancer stem cell-like cells viability | inhibition, % at 7.5 µM | hit rate 1.1% among 300,000; in the data active means inhibition above about 75%; tested in HMLE shEcad cells
Beta cell apopt: inhibitors of cytokine-induced beta cell apoptosis, primary screen, luminescence. INS-1E cytokine-induced death, ATP luminescence, 48 h; percent of positive-control rescue, neutral wells zero. protection from apoptosis, % (test concentration not listed). hit rate 0.8% among 300,000. AID 435005, 2010;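 active means Every replicate reaches about 75%, or at least half do and their mean reaches it too, limit read from the data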;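 further: higher means more ATP so stronger rescue from cytokine killing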
MC4R ag barr: MC4R agonists recruiting beta-arrestin, primary screen, cell-based, luminescence, agonist arm of biased-ligand search. U2OS MC4R beta-arrestin complementation; percent of melanotan II response, DMSO zero. AID 540308, 2011. Melanocortin receptor 4 (Homo sapiens), P32245. activation, % at 8.9 µM. hit rate 0.98% among 360,000;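 active means activation above a per-plate cutoff, the mean activation of sample wells on that plate plus 3 SD, cut at about 8% in these data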
TMEM16A inh: TMEM16A chloride channel inhibitors, primary screen, cell-based, HTS; Anoctamin-1 (Mus musculus), Q8BHY3; HEK293 TMEM16A/YFP iodide influx fluorescence, ionomycin; normalized B-score (activity score, 25-100; higher = stronger inhibition) at 10 µM; hit rate 1.2% among 310,000;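 active means ratio plate-corrected score three or more library SD toward inhibition, starting fluorescence score within five deviations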;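 further: score derived from kinetic fluorescence span divided by baseline fluorescence per well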
ANO1 activ: TMEM16A chloride channel activators or potentiators, primary screen, cell-based, HTS; HEK293 TMEM16A/YFP-H148Q/I152L, iodide quench fluorescence; active compounds read low; B-score at 10 µM; hit rate 0.3% among 340,000; AID 623877, 2012;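 active means fluorescence-ratio B-score plate-corrected deviation score at least 3 library SD below zero, with starting fluorescence score within 5 deviations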;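 further: channel opened by trigger with iodide after compound preincubation; score built on the fluorescence ratio of max minus min over baseline; more negative score means more quench and so TMEM16A activation or potentiation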
Numbers stand for hits; - = inactive; ? = inconclusive; . = no result given.

SMILES | MC4R antagonist | CSC inhib | Beta cell apopt | MC4R ag barr | TMEM16A inh | ANO1 activ
COc1ccc(CSCC(=O)N/N=C/c2ccc(OCC(=O)N3CCCCC3)cc2)cc1 | - | - | - | - | - | -
CN(C)Cc1c(C(C)(C)O)[nH]c2ccc(C(F)(F)F)cc12 | - | - | - | - | . | -
CCOC(=O)C1CCN(c2c(NCc3ccc(C(=O)NC4CCCC4)cc3)c(=O)c2=O)CC1 | - | . | . | - | - | -
C=CCNc1nc(Cl)nc(Nc2cc(Cl)ccc2OC)n1 | - | - | - | 8.8 | - | -
Cc1c(Br)cccc1NC(=O)C1(C)CCN1Cc1ccc(OC(C)C)cc1 (stereo unspecified) | - | . | . | - | . | .
Oc1ccc(/C=N/Nc2ccc(Cl)nn2)c(O)c1O | - | - | - | - | - | -
N#CC(C#N)=C(Nc1ccc(F)cc1)SCc1cccc(Br)c1 | - | 119 | 105 | - | 100 | -
O=C(/C=C/c1ccnc2ccccc12)c1cccs1 | - | 86 | - | - | - | -
Cc1cn2c(N)c(C=C3C=C(Cl)C(=O)C(Cl)=C3)c(=O)nc2s1 | - | . | . | - | . | -6.78
Cc1ccc(S(=O)(=O)N2CCN(CC(=O)NC(=O)NCc3ccccc3)CC2)cc1C | - | - | - | - | - | -
Cc1[nH]n(C2=NCCS2)c(=O)c1N=Nc1cccc(C(F)(F)F)c1 | - | - | 94 | - | - | -
CCNc1nc(NCC)nc(NS(=O)(=O)c2ccc(N)cc2)n1 | - | - | - | - | - | -
Fc1ccc2nc(Nc3ccccc3)sc2c1 | - | - | - | - | - | -
CN(c1ccccc1)C(c1ccc(F)cc1)c1nnnn1CC1CCCO1 (stereo unspecified) | - | - | - | - | - | -
Cc1ccc(CCCNC(=O)C2CCC(=O)N(Cc3cccc(F)c3)C2)cc1 (stereo unspecified) | - | - | - | - | - | -
CCC(=O)OCCNc1cc(Sc2nc3ccccc3s2)c2nonc2c1[N+](=O)[O-] | - | 106 | - | - | - | -
CC(C)c1ccc(NC(=O)COC(=O)C2CCCCC2)cc1 | - | - | - | - | . | -
c1ccc(-c2nnc3sc(CN4CCc5ccccc54)cn23)cc1 | - | 75.6 | - | - | - | -
OCCN(CCO)CC(O)COc1ccc(Br)cc1 (stereo unspecified) | - | - | - | - | - | -
Cn1c(-c2ccccc2)cc(=O)n1-c1ccccc1 | - | . | . | - | . | -
CC(C)OCCCNC(=S)N1CCC(C(=O)c2ccc(Cl)cc2)CC1 | - | - | 102 | - | - | -
COC(=O)c1cccc(NC(=S)Nc2ccccc2Cl)c1 | - | - | - | - | - | -
COc1ccc(OC)c2[nH]c(C(=O)N/N=C/c3ccccc3O)cc12 | - | - | 96 | - | - | -
C=CCSc1nc(-c2ccccc2)c(C#N)c(=O)[nH]1 | - | - | - | - | - | -
COc1cccc(/C=C/C(=O)OCC(=O)c2c[nH]c3ccccc23)c1 | - | . | . | - | . | -
SMILES | MC4R antagonist | CSC inhib | Beta cell apopt | MC4R ag barr | TMEM16A inh | ANO1 activ
Cc1nc2cc(-c3ccccc3)sc2c(=O)n1N | - | - | ? | - | - | -
Cc1ccc(C2(c3noc(CN4CCC(c5ccncc5)CC4)n3)CCCC2)cc1 | - | 92 | - | - | - | -
CC(=O)n1c2c(c3ccccc31)OC(N)=C(C#N)C2c1cccc(Cl)c1Cl (stereo unspecified) | - | 76 | - | - | - | -
C[C@@H]1CN([C@@H](C)CO)C(=O)CCCn2nncc2CO[C@H]1CN(C)Cc1cccc2c1OCCCO2 | - | . | . | - | . | .
COc1cccc(/C=N/NC(=O)c2c(-c3ccccc3)noc2C)c1O | - | - | 87 | - | - | -
CC(=O)Nc1cc(OC(C)=O)c2nonc2c1OC(C)=O | - | 106 | - | - | - | -
CCN(c1ccccc1)c1nc(C#N)nc(N(CC)c2ccccc2)n1 | - | 89.7 | - | - | 25 | -
CN(C)CCCN(C(=O)c1ccc(S(=O)(=O)N2CCc3ccccc3C2)cc1)c1nc2ccc(F)cc2s1 | - | 91 | - | 17 | - | -
O=C(CCNC(=O)c1ccccc1)Nc1ccc(Cl)c(S(=O)(=O)N2CCCCC2)c1 | - | - | - | - | . | -
Cc1cc2c(cc1C)C(c1ccccc1F)CC(=O)N2 (stereo unspecified) | - | - | - | - | - | -
CCn1c(=NC(=O)c2cccc(N3C(=O)CCC3=O)c2)sc2c(OC)ccc(OC)c21 | - | - | - | - | - | -6.38
COC(=O)c1sc(NC(=O)COc2cccc3ccccc23)nc1C | - | - | - | 8.4 | - | -
O=C1[C@H]2[C@@H](c3ccc(C(F)(F)F)cc3)N[C@]3(CCCN(Cc4ccc(C(F)(F)F)cc4)C3=O)[C@H]2C(=O)N1Cc1ccccc1 | - | . | . | - | . | .
COc1cc(/C=N/NC(=O)c2cc(-c3cccn3C)n[nH]2)cc(OC)c1OC | - | - | - | - | - | -
CC(OC(=O)c1ccc(-n2cnnn2)cc1)C(=O)Nc1ccc(F)c(F)c1F (stereo unspecified) | - | - | - | - | . | -
CC(C)(C)c1ccccc1NC(=O)c1ccc(-n2cncn2)c([N+](=O)[O-])c1 | - | - | - | - | - | -
CCc1ccc(Nc2n[n+](-c3ccccc3)c(-c3ccc(N(CC)CC)cc3)s2)cc1 | - | - | 108 | - | - | -
Cc1ccc(NC(=S)NCc2ccccc2)cc1[N+](=O)[O-] | - | - | - | - | - | -
Cc1cc(C)c(S(=O)(=O)NCCc2ccccc2)c(C)c1 | - | - | - | 8.4 | - | -
Cc1ccc(-n2nnnc2-c2nc3ccccc3s2)cc1 | - | - | - | 8.7 | - | -
c1ccc2c(c1)COc1c3ncccc3nn1-2 | - | . | . | - | . | .
Cc1ccc(CC(=O)Nc2ccncc2)cc1 | - | . | - | - | - | -
CNS(=O)(=O)c1cccc(C(=O)OCc2cc(=O)oc3c(C)c(O)ccc23)c1 | - | - | - | - | 100 | -
O=c1[nH]nc(Br)c(=O)n1C(c1ccccc1)c1ccccc1 | - | . | . | - | . | -
Cc1nc(C)c(C(=O)OCC(=O)NCc2ccccc2Cl)s1 | - | - | - | - | . | -

Screens from PubChem.
